# Source: PubChem BioAssay (Broad Institute)
# Most compounds without a hit are left out; they make up all but 0.99% or so of the library.
# Dyrk1A ADPGlo = Dyrk1A (rat) kinase inhibition. ADP-Glo luminescence, NFATc1 peptide. hit rate 0.43% among 310,000. inhibition, % at 12.5 µM. Q63470. AID 504441; in the data active = inhibition above about 50%
# Rce1 inhib = inhibitors of yeast Ras-converting enzyme; Q03530; calls only; hit rate 0.27% among 290,000; yeast membranes, quenched prenylated peptide cleavage fluorescence;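 active = fall in fluorescence gain of 50% or more versus controls, with final raw signal at or below 3038400; inconclusive = same 50% fall but final raw signal above 3038400; inactive = fall in fluorescence gain under 50%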
# AI-2 QS modul = modulators of Vibrio harveyi AI-2 quorum sensing system; activity change, % at 7.5 µM; AID 2094; hit rate 0.4% among 300,000; Vibrio harveyi JMH597 AI-2 luminescence/OD600 ratio, 9 h; active compounds read low; strain lacks LuxN and CqsS sensors; 0 = neutral-control median; in the data active = activity change below about -75%, passing the limit was not always enough; inconclusive = no clear call, values can overlap the other calls;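 also: luminescence divided by OD600 gain over 9 h not by final OD600 alone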
# GSK3A inh = human GSK-3 alpha kinase inhibition; hit rate 0.1% among 320,000; inhibition, % at 10 µM; P49840; ADP-Glo luminescence, 60 min;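 active = more than half of replicates show inhibition above 20%; inconclusive = some but at most half of replicates above 20% inhibition; inactive = no replicate shows inhibition above 20%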;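 also: GST-tagged GSK-3 alpha with peptide substrate and 25 µM ATP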
# Target sequence (P49840 whole entry, looked up): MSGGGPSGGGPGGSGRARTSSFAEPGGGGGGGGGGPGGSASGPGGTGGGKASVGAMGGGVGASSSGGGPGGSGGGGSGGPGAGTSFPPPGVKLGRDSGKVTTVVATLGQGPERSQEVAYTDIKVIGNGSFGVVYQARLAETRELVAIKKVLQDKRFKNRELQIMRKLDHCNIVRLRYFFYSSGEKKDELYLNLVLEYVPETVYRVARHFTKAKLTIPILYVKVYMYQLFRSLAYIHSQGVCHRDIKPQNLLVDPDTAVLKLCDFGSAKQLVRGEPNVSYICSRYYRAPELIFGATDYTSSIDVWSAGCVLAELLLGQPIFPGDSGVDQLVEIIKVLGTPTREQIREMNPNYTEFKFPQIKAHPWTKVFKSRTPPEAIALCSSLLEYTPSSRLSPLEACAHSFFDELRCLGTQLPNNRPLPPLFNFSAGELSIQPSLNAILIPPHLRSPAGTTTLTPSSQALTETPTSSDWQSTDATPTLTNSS
# GSK3beta inhib = inhibitors of human GSK3beta kinase; P49841; GST-GSK3beta kinase, ADP-Glo luminescence, 60 min; active compounds read low; activity score (negative = inhibition), % at 10 µM; hit rate 0.038% among 300,000; AID 2097;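 active = more than half of replicate wells score below -50%, meaning over 50% inhibition versus plate controls; inconclusive = some replicates but at most half score below -50%; inactive = no replicate scores below -50%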
#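 Test system – GST-tagged human GSK3beta kinase, cell-free · Incubation – 60 min enzyme reaction, room temperature · Signal – ADP-Glo luminescence · Also added – peptide substrate and ATP at 25 µM · Controls – DMSO neutral wells and GW8510 at 20 µM as positive · Buffer or medium – Tris/MgCl2 kinase buffer · Measure – Luminescence-derived activity versus plate DMSO and GW8510 wells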
# STK33 inh = inhibitors of human STK33 kinase | Q9BYT3 | inhibition, % at 10 µM | hit rate 0.073% among 320,000 | purified STK33, MBP phosphorylation, ADP-Glo luminescence | AID 2661;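 active = inhibition at or above 25%, using the most active replicate where run in duplicate; inactive = inhibition below 25%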
# Numbers stand for hits; - = inactive; ? = inconclusive; . = no result shown; + = active, no number.
SMILES,Dyrk1A ADPGlo,Rce1 inhib,AI-2 QS modul,GSK3A inh,GSK3beta inhib,STK33 inh
Oc1c(N=NC(=S)Nc2ccccc2F)c2ccccc2n1Cc1ccccc1F,-,+,-,-,-,-
COc1ccc(CNC(=O)c2ccccc2NS(C)(=O)=O)cc1,-,+,-,-,-,-
Cc1ccc(-c2nn(-c3ccccc3)cc2/C=N/O)cc1,.,-,-,78,-52,-
CC(C)c1ccc(OCC(=O)Nc2ccc(OC(F)(F)F)cc2)cc1,-,-,-,-,-,-
O=C(CCc1ccccn1)N1CCCC(N2CCN(c3cccc(C(F)(F)F)c3)CC2)C1 (stereo not drawn),-,-,-,-,-,-
c1ccc(-c2ccc(-c3cn4c(n3)CCC4)cc2)cc1,-,+,-,-,-,-
O=C(NNc1nc2ccc(F)cc2s1)c1cccc(F)c1,-,-,-119,-,-,-
CSc1nnc(N2C(=O)C(O)=C(C(=O)c3ccco3)C2c2cccc(Cl)c2)s1 (stereo not drawn),-,-,-,-,-,-
COc1ccc(C2CC(c3cccs3)=NN2c2ccc(C=O)cc2)cc1 (stereo not drawn),.,+,-,-,-,-
Cc1ccccc1CSc1nnc(-c2ccncc2)o1,-,-,-,53,-55,-
CN1/C(=C\C=C(/C#N)C(=O)Nc2ccccc2F)C(C)(C)c2ccccc21,-,-,-,-,-,-
Cc1nc2ncnn2c(N2CCN(C(c3ccccc3)c3ccccc3)CC2)c1C,-,-,-,-,-,-
COC(=O)c1c(NC(=O)c2ccc([N+](=O)[O-])o2)sc2c1CCN(C(C)C)C2,-,-,-89.8,-,-,-
CC(C)c1ccc(NS(=O)(=O)c2ccc3c(c2)oc(=O)n3C)cc1,.,-,-94.3,-,-,-
Cc1nn(CC(=O)NC(C)c2ccccc2)c(=O)c2ccccc12 (stereo not drawn),-,-,-,-,-,-
CCOC(=O)Cn1c(C)c(Br)c(COC)c(C#N)c1=O,.,.,-,-,-,-
CCOC(=O)N1CCN(Cc2cc(Cl)c3cccnc3c2O)CC1,.,-,-78,-,-,-
C=CCSc1nnc(NC(=O)CN2C(=O)NC3(CCCC3)C2=O)s1,.,-,-,-,-,-
COc1ccccc1C1(O)C(=O)Nc2ccccc21 (stereo not drawn),-,-,-,-,-,-
NS(=O)(=O)c1ccc2c(c1)C(=NO)c1cc(S(N)(=O)=O)ccc1-2,-,-,-,-,-,72.0
CCSCCOC(=O)C1=C(C)NC(=O)NC1c1ccccc1 (stereo not drawn),-,+,-,-,-,-
CCOc1ccc(CCNC(=O)c2cccc(S(=O)(=O)N3CCN(C(C)=O)CC3)c2)cc1OCC,-,-,-,-,-,-
CCCc1ccc(Oc2cn[nH]c2-c2ccc(O)c(C)c2O)cc1,-,-,-94,-,-,-
Cc1c(S(=O)(=O)N2CCCCC2)c(=O)n(C)c(=O)n1C,-,-,-,-,-,-
CC1CCCCN1c1ncnc(N)c1[N+](=O)[O-] (stereo not drawn),.,-,-,-,-68,-
SMILES,Dyrk1A ADPGlo,Rce1 inhib,AI-2 QS modul,GSK3A inh,GSK3beta inhib,STK33 inh
CCN(Cc1ccncc1)Cc1ccc(Br)cc1,-,-,-,-,-,-
Cc1ccc(C(c2cc(Cl)c3cccnc3c2O)N2CCN(C)CC2)cc1 (stereo not drawn),-,-,-169,-,-,-
COc1ccc(C2c3ccc4ccccc4c3Oc3ncn(CCN(C)C)c(=N)c32)cc1 (stereo not drawn),-,-,-,-,-,-
O=c1c(O)c(-c2ccc(O)c(O)c2)oc2cc(O)cc(O)c12,-,-,-,57,-,38
Oc1[nH]c2ccccc2c1N=NC(=S)N1CCOCC1,-,-,-,-,-,-
COc1ccc(C(=O)/C=C/c2ccc(OC)cc2OC)c(O)c1,-,+,-,-,-,-
COc1cc(/C=C/C(O)=C/C(=O)/C=C/c2ccc(O)cc2)ccc1O,-,.,.,-,.,43
CSc1nc(-c2cccs2)c(C#N)c(=O)[nH]1,-,-,-,-,-,-
Cc1cc(N2CCN(C(c3ccccc3)c3ccccc3)CC2)n2ncnc2n1,-,+,-,-,-,-
COc1ccc(CCNS(=O)(=O)c2ccc(Br)s2)cc1,-,-,-77.9,-,-,-
CCN(CC)C(=O)C1CCCN(C(=O)CCn2nnnc2CN2CCOCC2)C1 (stereo not drawn),-,.,-,-,-,-
O=C(NC1CCCCCC1)C1CCCN(c2ncccn2)C1 (stereo not drawn),-,-,-,-,-,-
CC(C)c1ccc(CNc2ccc([N+](=O)[O-])cn2)cc1,-,-,-,-,-,-
CCC(=O)N1N=C(c2ccc(NS(=O)(=O)c3ccccc3)cc2)CC1c1ccco1 (stereo not drawn),.,.,.,-,.,-
O=C(NCc1ccco1)C(=O)c1c[nH]c2ccccc12,-,-,-,-,-,-
Cc1nc(NC(=O)C2CC2)sc1C(=O)Nc1ccccc1Cl,.,-,-,-,-,-
COc1ccc(-n2c(=S)[nH]c3cc(C(=O)N4CCN(c5ccccc5)CC4)ccc3c2=O)cc1,-,.,.,-,.,-
CCOC(=O)C1CCCN(C(=O)CCn2nnnc2CN2CCOCC2)C1 (stereo not drawn),-,+,-,-,-,-
CC1CCCC(NC(=S)NC(=O)c2ccco2)C1C (stereo not drawn),.,.,.,-,.,-
CN1/C(=C/C=C(/C#N)C(N)=O)C(C)(C)c2ccccc21,-,-,-,63,-,-
CC(C)(C)c1ccc(CNc2ccc([N+](=O)[O-])cn2)cc1,-,-,-83,-,-,-
CCN(CC)c1ccc(/C=C2/C(=O)c3ccc(C(=O)O)cc3C2=O)cc1,-,.,.,-,.,77.9
Cc1ccc(C(C)C)c(OCc2nc(-c3nonc3N)no2)c1,-,-,-85,-,-,-
COC(=O)[C@H](Cc1ccccc1)NS(=O)(=O)c1ccc(F)cc1Br,-,.,.,.,.,.
Oc1ccc(/C=N/Nc2cccc(Cl)n2)c(O)c1,-,-,-,-,-,-
SMILES,Dyrk1A ADPGlo,Rce1 inhib,AI-2 QS modul,GSK3A inh,GSK3beta inhib,STK33 inh
O=C(O)c1cc(-c2ccc(/C=N/Nc3ccc([N+](=O)[O-])cn3)o2)ccc1Cl,-,.,-,.,-63,.
COc1cccc(C(=O)Nc2nnc(SCC(=O)NC3CCCC3)s2)c1,-,+,-,-,-,-
O=C(OCc1cc(Cl)ccc1OC(F)F)c1ccc([N+](=O)[O-])o1,.,-,-99,-,-,-
CC(C)N1CCN(Cc2ccc(-c3ccccc3)cc2)CC1CCO (stereo not drawn),-,-,-,-,-,-
c1ccc(CNc2ncnc3scc(-c4cccs4)c23)nc1,-,-,-,57,-,-
CCN(CC)c1ccc(/C=N/NC(=S)NCc2ccc(OC)cc2)cc1,-,+,-,-,-,-
CCOc1ccccc1C(=O)Nc1cc(Cl)ccc1O,-,-,-,-,-,26
CCOC(=O)c1ccc(NC(=O)CN2CCN(Cc3ccccc3)CC2)cc1,-,-,-,-,-,-
O=C(N/N=C/c1cccc([N+](=O)[O-])c1)C(=O)N1CCCCCC1,-,.,-,-,-,-
